Results from ChEMBL document CHEMBL1123469, “Synthesis and activity of 6-aryl-3-(hydroxypolymethyleneamino)pyridazines in animal models of epilepsy” (1986).

What was measured:
Type in all cases: functional
Mus musculus [1] = assay: Evaluated for Bicuculline-induced lethality (anticonvulsant activity) when administered 100 mg/kg orally in mice.; conditions: route oral
Summary of the method: (§1)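 Female Swiss albino CD1 mice (18-23 g), oral dosing (20 mL/kg); test compounds dissolved in dilute HCl (pH 3), reference drugs suspended in 5% gum tragacanth. Bicuculline challenge, scoring protection from seizures and from lethality. […] Weakly active agents reported as percent protected at the stated dose.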

Mus musculus [2] = assay: Evaluated for the sedative property by the rotarod test at 100 mg/kg.
Summary of the method: (§2)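 Motor coordination was tested on the rotorod in groups of 10 female Swiss CD1 mice (18-23 g). Drug or vehicle was given orally, test compounds in dilute HCl (pH 3), 60 min before testing.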

Mus musculus [3] = assay: Evaluated for Bicuculline-induced seizures (anticonvulsant activity) when administered at 100 mg/kg orally in mice.; conditions: route oral
Summary of the method: (§3)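 Female Swiss CD1 mice (18-23 g) were dosed orally at 20 mL/kg, test compounds in dilute HCl (pH 3) and references in gum tragacanth. Protection against bicuculline- or pentylenetetrazole-induced clonic/tonic seizures and lethality was scored.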

Mus musculus [4] = assay: Anticonvulsant activity when administered 100 mg/kg orally in mice Maximal electroshock (MES); conditions: route oral
Summary of the method: (§4)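 Female Swiss CD1 mice (18-23 g), groups of 10, were dosed orally at 20 mL/kg. Test compounds were given in dilute HCl (pH 3) and references in 5% gum tragacanth, 60 min before a 60-V alternating current for 0.3 s through corneal electrodes. Protection meant abolition of the hindlimb tonic extensor component.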

Mus musculus [5] = assay: Evaluated for Bicuculline-induced lethality (anticonvulsant activity) when administered orally in mice.; conditions: po; summary of the method: as §1
Mus musculus [6] = organism: Mus musculus; assay: Sedative property by the rotarod test; summary of the method: as §2
Mus musculus [7] = assay: Evaluated for anticonvulsant activity when administered orally in mice by Maximal electroshock (MES).; conditions: po; summary of the method: as §4
Mus musculus [8] = assay: Evaluated for Bicuculline-induced seizures (anticonvulsant activity) when administered orally in mice.; conditions: po; summary of the method: as §3
Mus musculus [9] = assay: Compound was evaluated for the sedative property by the rotarod test at 250 mg/kg
Summary of the method: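 Rotorod motor-coordination test in female Swiss albino CD1 mice (18-23 g). Groups of 10 mice dosed with test drug or vehicle 60 min before testing; test compounds dissolved in dilute HCl (pH 3).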

Mus musculus [10] = assay: Compound was evaluated for anticonvulsant activity when administered 250 mg/kg orally in mice Maximal electroshock (MES); conditions: route oral; summary of the method: as §4
Mus musculus [11] = assay: Compound was evaluated for Bicuculline-induced lethality (anticonvulsant activity) when administered 250 mg/kg orally in mice; conditions: route oral; summary of the method: as §1
Mus musculus [12] = assay: Compound was evaluated for Bicuculline-induced seizures (anticonvulsant activity) when administered 250 mg/kg orally in mice; conditions: route oral; summary of the method: as §3
Papio hamadryas = organism: Papio hamadryas; assay: Antagonist activity to generalized seizures Photically induced seizures in senegalese Papio papio baboons
Summary of the method: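 Naturally photosensitive baboons of both sexes (4-7 kg) were dosed orally, test compounds in dilute HCl (pH 3) and references in 5% gum tragacanth, at 4 mL/kg. They were photically stimulated at hourly intervals afterwards, and the myoclonic response was graded after Killam. Threshold active dose is the first dose that protected at least two of four animals for at least 2 h.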

Mus musculus [13] = assay: Anticonvulsant activity in Clonic seizures when administered orally in mice; conditions: po; summary of the method: as §3
Mus musculus [14] = assay: Anticonvulsant activity in tonic seizures when administered orally in mice; conditions: po
Mus musculus [15] = organism: Mus musculus; assay: Sedative properties by the rotarod test; summary of the method: as §2
Mus musculus [16] = assay: Anticonvulsant activity in Maximal electroshock (MES) when administered orally in mice; conditions: po; summary of the method: as §4
Rattus norvegicus = organism: Rattus norvegicus; assay: Antagonist activity to generalized seizures kindled amygdaloid seizures in rats
Summary of the method: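 Male Sprague-Dawley rats (200-500 g), groups of 10, carried platinum electrodes in the right basolateral amygdala. They counted as kindled after stage-5 seizures on 3 consecutive days at 30-90 μA. A control stimulation was followed by an oral dose (5 mL/kg) and restimulation 1 h later. After-discharge duration and Racine seizure stage were compared with vehicle.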

Mus musculus [17] = assay: Compound was evaluated for Bicuculline-induced seizures (anticonvulsant activity)when administered orally in mice; conditions: po; summary of the method: as §1

SMILES	Protected (Mus musculus [2])	Protected (Mus musculus [3])	Protected (Mus musculus [4])	ED50 (Mus musculus [5])	other results
Clc1ccccc1-c1ccc(N2CCC3(CC2)OCCO3)nn1	0%	40%	–	–	Protected (Mus musculus [1]): 30%
N#Cc1cccc(-c2ccc(N3CCC(O)CC3)nn2)c1	0%	10%	33%	–	–
O=[N+]([O-])c1ccccc1-c1ccc(N2CCC(O)CC2)nn1	0%	–	–	57 mg/kg	–
CNC(=O)OC1CCN(c2ccc(-c3ccccc3Cl)nn2)CC1	–	–	–	9 mg/kg	ED50 (Mus musculus [6]): 37 mg/kg
OC1CCN(c2ccc(-c3ccc(Cl)c(Cl)c3)nn2)CC1	100%	0%	25%	–	Protected (Mus musculus [1]): 20%
O=[N+]([O-])c1cccc(-c2ccc(N3CCC(O)CC3)nn2)c1	30%	0%	–	–	Protected (Mus musculus [1]): 20%; ED50 (Mus musculus [7]): 79 mg/kg
Cc1ccccc1-c1ccc(N2CCC(O)CC2)nn1	–	–	–	60 mg/kg	ED50 (Mus musculus [8]): 40 mg/kg; ED50 (Mus musculus [7]): 30 mg/kg
COc1ccc(-c2ccc(N3CCC(O)CC3)nn2)cc1	0%	20%	50%	–	–
OC1CCN(c2ccc(-c3ccccc3)nn2)CC1	0%	–	–	41 mg/kg	–
CCCC(=O)OC1CCN(c2ccc(-c3ccccc3Cl)nn2)CC1	0%	–	–	30 mg/kg	–
Cc1cccc(-c2ccc(N3CCC(O)CC3)nn2)c1	0%	30%	–	50 mg/kg	ED50 (Mus musculus [7]): 36 mg/kg
CCCCNC(=O)OC1CCN(c2ccc(-c3ccc(Cl)cc3)nn2)CC1	0%	0%	0%	–	–
C/N=C(\S)OC1CCN(c2ccc(-c3ccccc3Cl)nn2)CC1	–	–	–	20 mg/kg	ED50 (Mus musculus [8]): 20 mg/kg; ED50 (Mus musculus [7]): 35 mg/kg
CCCCNC(=O)OC1CCN(c2ccc(-c3ccccc3Cl)nn2)CC1	0%	0%	20%	–	–
OC1CCN(c2ccc(-c3cccs3)nn2)CC1	0%	0%	0%	–	–
OC1CCN(c2ccc(-c3ccccc3F)nn2)CC1	0%	–	–	34 mg/kg	–
CCC(=O)OC1CCN(c2ccc(-c3ccc(Cl)cc3Cl)nn2)CC1	–	–	–	13 mg/kg	ED50 (Mus musculus [8]): 16 mg/kg; ED50 (Mus musculus [6]): 71 mg/kg; ED50 (Mus musculus [7]): 50 mg/kg
OC1CCN(c2ccc(-c3ccc(Cl)cc3)nn2)CC1	40%	0%	–	–	Protected (Mus musculus [1]): 70%; ED50 (Mus musculus [7]): 29 mg/kg
CNC(=O)OC1CCN(c2ccc(-c3ccc(Cl)cc3)nn2)CC1	0%	20%	20%	–	–
CC(=O)OC1CCN(c2ccc(-c3ccc(Cl)cc3Cl)nn2)CC1	–	–	–	8.3 mg/kg	ED50 (Mus musculus [8]): 9.8 mg/kg; ED50 (Mus musculus [6]): 70 mg/kg; ED50 (Mus musculus [7]): 14 mg/kg
O=C(Nc1cccc(Cl)c1)OC1CCN(c2ccc(-c3ccccc3Cl)nn2)CC1	0%	0%	35%	–	–
O=C(OC1CCN(c2ccc(-c3ccccc3Cl)nn2)CC1)C1CC1	0%	–	60%	71 mg/kg	–
CNC(=O)OC1CCN(c2ccc(-c3ccc(F)cc3)nn2)CC1	20%	40%	–	–	Protected (Mus musculus [1]): 30%; ED50 (Mus musculus [7]): 40 mg/kg
O=COC1CCN(c2ccc(-c3ccc(Cl)cc3Cl)nn2)CC1	–	50%	–	–	ED50 (Mus musculus [6]): 69 mg/kg; ED50 (Mus musculus [7]): 24 mg/kg
O=C1CCN(c2ccc(-c3ccccc3Cl)nn2)CC1	40%	–	–	25 mg/kg	–
OC1CCN(c2ccc(-c3ccc(Cl)s3)nn2)CC1	0%	50%	30%	–	–

SMILES	Protected (Mus musculus [2])	Protected (Mus musculus [3])	Protected (Mus musculus [4])	ED50 (Mus musculus [5])	other results
OC1CCCN(c2ccc(-c3ccccc3Cl)nn2)C1 (stereo unspecified)	0%	0%	15%	–	–
CNC(=O)OC1CCN(c2ccc(-c3ccc(Cl)cc3Cl)nn2)CC1	–	–	–	1.4 mg/kg	ED50 (Mus musculus [8]): 1.4 mg/kg; ED50 (Mus musculus [6]): 20 mg/kg; ED50 (Mus musculus [7]): 5.5 mg/kg
Oc1ccc(-c2ccc(N3CCC(O)CC3)nn2)cc1	–	–	–	–	Protected (Mus musculus [9]): 10%; Protected (Mus musculus [10]): 25%; Protected (Mus musculus [11]): 10%; Protected (Mus musculus [12]): 0%
Oc1ccccc1-c1ccc(N2CCC(O)CC2)nn1	–	0%	0%	–	Protected (Mus musculus [9]): 0%
OC1CCN(c2ccc(-c3ccsc3)nn2)CC1	0%	10%	80%	–	Protected (Mus musculus [1]): 20%
O=C(OC1CCN(c2ccc(-c3ccccc3Cl)nn2)CC1)c1ccc(Cl)cc1	0%	0%	0%	–	–
CNC(=O)OC1CCN(c2ccc(-c3ccc(Cl)c(Cl)c3)nn2)CC1	0%	0%	50%	–	–
OC1CCN(c2ccc(-c3ccc(F)cc3)nn2)CC1	50%	10%	–	–	–
O=[N+]([O-])c1ccc(-c2ccc(N3CCC(O)CC3)nn2)cc1	–	–	40%	57 mg/kg	ED50 (Mus musculus [8]): 54 mg/kg
Cc1cc(Cl)ccc1-c1ccc(N2CCC(O)CC2)nn1	–	–	–	10 mg/kg	ED50 (Mus musculus [8]): 10 mg/kg; ED50 (Mus musculus [6]): 64 mg/kg; ED50 (Mus musculus [7]): 10 mg/kg
CNC(=O)OC1CCN(c2ccc(-c3cccc(Cl)c3)nn2)CC1	0%	10%	40%	–	Protected (Mus musculus [1]): 0%
CC(C)(C)C(=O)OC1CCN(c2ccc(-c3ccccc3Cl)nn2)CC1	0%	0%	0%	–	–
OC1CCN(c2ccc(-c3cccc(Cl)c3)nn2)CC1	40%	10%	–	–	Protected (Mus musculus [1]): 40%
CNC(=O)OC1CCN(c2ccc(-c3cccs3)nn2)CC1	10%	0%	10%	–	Protected (Mus musculus [1]): 20%
Cc1ccc(-c2ccc(N3CCC(O)CC3)nn2)c(Cl)c1	–	–	–	16 mg/kg	ED50 (Mus musculus [8]): 17 mg/kg; ED50 (Mus musculus [6]): 48 mg/kg; ED50 (Mus musculus [7]): 21 mg/kg
CCCC(=O)OC1CCN(c2ccc(-c3ccc(Cl)cc3Cl)nn2)CC1	–	–	–	30 mg/kg	ED50 (Mus musculus [8]): 31 mg/kg; ED50 (Mus musculus [6]): 30 mg/kg; ED50 (Mus musculus [7]): 50 mg/kg
CN(C)C(=O)OC1CCN(c2ccc(-c3ccccc3Cl)nn2)CC1	–	–	–	1.1 mg/kg	ED50 (Mus musculus [6]): 8.4 mg/kg
OC1CCN(c2ccc(-c3cccc(C(F)(F)F)c3)nn2)CC1	50%	0%	–	–	–
OC1CCN(c2ccc(-c3cccc4ccccc34)nn2)CC1	0%	40%	–	–	Protected (Mus musculus [1]): 0%
Cc1ccc(-c2ccc(N3CCC(O)CC3)nn2)cc1	0%	0%	–	–	Protected (Mus musculus [1]): 50%; ED50 (Mus musculus [7]): 73 mg/kg
OC1CCN(c2ccc(-c3ccccc3Cl)nn2)C1 (stereo unspecified)	0%	40%	30%	–	–
NC(=O)N1c2ccccc2C=Cc2ccccc21 [CARBAMAZEPINE]	–	–	–	16 mg/kg	Threshold active dose (Papio hamadryas): 100 mg/kg; ED50 (Mus musculus [8]): 29 mg/kg; ED50 (Mus musculus [13]): > 100 mg/kg; ED50 (Mus musculus [14]): 21 mg/kg; ED50 (Mus musculus [15]): 95 mg/kg; ED50 (Mus musculus [16]): 21 mg/kg; Threshold active dose (Rattus norvegicus): 10 mg/kg
OC1CCN(c2ccc(-c3ccc(Cl)cc3Cl)nn2)CC1 [ENDIXAPRINE]	–	–	–	8.5 mg/kg	Threshold active dose (Papio hamadryas): 50 mg/kg; ED50 (Mus musculus [8]): 8.5 mg/kg; ED50 (Mus musculus [13]): 18 mg/kg; ED50 (Mus musculus [14]): 11 mg/kg; ED50 (Mus musculus [15]): 34 mg/kg; ED50 (Mus musculus [16]): 14 mg/kg; Threshold active dose (Rattus norvegicus): 20 mg/kg
OC1CCN(c2ccc(-c3ccccc3Cl)nn2)CC1 [LODAXAPRINE]	–	–	–	34 mg/kg	Threshold active dose (Papio hamadryas): 40 mg/kg; ED50 (Mus musculus [13]): 77 mg/kg; ED50 (Mus musculus [14]): 29 mg/kg; ED50 (Mus musculus [15]): 138 mg/kg; Threshold active dose (Rattus norvegicus): 20 mg/kg
CCC1(c2ccccc2)C(=O)NC(=O)NC1=O [PHENOBARBITAL]	–	–	–	5.2 mg/kg	Threshold active dose (Papio hamadryas): 5 mg/kg; ED50 (Mus musculus [13]): 15 mg/kg; ED50 (Mus musculus [14]): 7 mg/kg; ED50 (Mus musculus [15]): 61 mg/kg; ED50 (Mus musculus [16]): 5.4 mg/kg; Threshold active dose (Rattus norvegicus): 20 mg/kg; ED50 (Mus musculus [17]): 5.8 mg/kg
CCCC(CCC)C(=O)[O-].[Na+] [VALPROATE SODIUM]	–	–	–	246 mg/kg	Threshold active dose (Papio hamadryas): 300 mg/kg; ED50 (Mus musculus [8]): 274 mg/kg; ED50 (Mus musculus [13]): 363 mg/kg; ED50 (Mus musculus [14]): 201 mg/kg; ED50 (Mus musculus [15]): 406 mg/kg; ED50 (Mus musculus [16]): 324 mg/kg; Threshold active dose (Rattus norvegicus): 200 mg/kg
